This sample holds only a part of the variants without activity.
B1: tRNA (parent)
chain: GUUCCGUUGGCGUAAUGGUAACGCGUCUCCCUCCUAAGGAGAAGACUGCGGGUUCGAGUCCCGUACGGAACG

Variants of: B1
Experiment: yeast fitness relative to wild type (ratio to wild type); higher = fitter; tRNA-Arg(CCU), competitive growth, 37 C, YPD
Method in brief: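 The tRNA-Arg(CCU) gene variants were made by chemical synthesis with a 3% per-site mutation rate at 69 sites and inserted at the native genomic locus of Saccharomyces cerevisiae. After pooling, the strains were competed in YPD at 37°C for 24 hours in six parallel replicates. Gene amplicons from the start population and each end population were read by 100-nucleotide paired-end sequencing, and Darwinian fitness relative to wild type was taken from genotype frequency changes. Genotypes needed ≥ 100 starting reads, and estimates < 0.5 were set to 0.5.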

First: G10C U47G C55U A70G
Second: C5U G6A
The yeast fitness of the first is lower: at most 0.5 for the first, 0.884 for the second.

Going from U7A G12A C27A to G12C A65U, the yeast fitness rises from at most 0.5 to 0.735.

Compared with U19G U32G G51C A57U, C5G G25A A65G is higher in yeast fitness: at most 0.5 for the first, 0.763 for the second.

Going from U7A U32C to G9A G25A A43G A65U, the yeast fitness falls from 0.764 to at most 0.5.

G18A C33A G44A U64C and A20U C60G C61U cannot be ordered by yeast fitness: at most 0.5 for the first, at most 0.5 for the second.

Going from U2G G18A C27A C30U to G9U G18A C46A C49G, the yeast fitness rises from at most 0.5 to 0.552.

Compared with C22U C30U A37G, C55G C60A is higher in yeast fitness: 0.526 for the first, 0.536 for the second.

A20C A37C A43G C55U and C5G A14U G18A A21U A42G G56C cannot be ordered by yeast fitness: at most 0.5 for the first, at most 0.5 for the second.

Going from G50U C66U to C33U C34G, the yeast fitness falls from 0.96 to 0.648.

U19A C24G C29U G52C U64G and C49A G63C A69G cannot be ordered by yeast fitness: at most 0.5 for the first, at most 0.5 for the second.

C5U G39A U53A and C5A U28C U35C C66U cannot be ordered by yeast fitness: at most 0.5 for the first, at most 0.5 for the second.

Going from U19C U28A G38C G44C C46A to C31U C62U G63A, the yeast fitness rises from 0.572 to 0.617.

Going from G12A C24A A36U A69C to G52C A70C, the yeast fitness rises from 0.599 to 0.715.

Compared with G12A C49U A65C, C30G C34G is lower in yeast fitness: 0.676 for the first, at most 0.5 for the second.

First: C30G A70U
Second: U19C G50A
The yeast fitness of the first is lower: 0.58 for the first, 0.833 for the second.

U3A C31U A40C U64A and A42G C49G C61G cannot be ordered by yeast fitness: at most 0.5 for the first, at most 0.5 for the second.

First: A45G G50A U54C
Second: G17A C34G
The yeast fitness of the first is lower: at most 0.5 for the first, 0.569 for the second.

Compared with A21C C22G G38C A57C, U2A C33G A36U G44A U59C is higher in yeast fitness: 0.524 for the first, 0.554 for the second.

U13A C22G G25C C27U C30G A57C A69U and A20U A37C G38C cannot be ordered by yeast fitness: at most 0.5 for the first, at most 0.5 for the second.

Going from C11G C46U C49A C55U A69U to C4G U13A, the yeast fitness rises from 0.536 to 0.874.

Compared with C30U C62G, C34U A69C is lower in yeast fitness: 0.855 for the first, 0.774 for the second.

Going from U19C A65G to C11U U19G C66A, the yeast fitness falls from 1 to 0.54.

Going from G18A G25A C29G C34A to C4G U26A U32C, the yeast fitness rises from at most 0.5 to 0.565.

First: U32C C46G C62U
Second: U3G C4U
The yeast fitness of the first is lower: 0.733 for the first, 0.915 for the second.

First: U16A C46G A70G
Second: G10A A20U C31G C62U
The yeast fitness of the first is higher: 0.604 for the first, at most 0.5 for the second.

Compared with G48A A57C, C22G G50C A57G is lower in yeast fitness: 0.643 for the first, at most 0.5 for the second.

Going from U2A C31A U47C A69U to C5U U16C, the yeast fitness rises from at most 0.5 to 0.972.

First: U7G C55G
Second: A20G A42C A45C
The yeast fitness of the first is higher: 0.655 for the first, at most 0.5 for the second.

C5A A14U A21C C61U and C5A C24G U26A C29G U32A A65U cannot be ordered by yeast fitness: at most 0.5 for the first, at most 0.5 for the second.

Compared with G9A C29U U32A A43U, G25C G50C is higher in yeast fitness: 0.604 for the first, 0.627 for the second.

Compared with A20G G23C A69C, C5U G18C C22A G51C is higher in yeast fitness: at most 0.5 for the first, 0.562 for the second.

Compared with C11U C29G A37C A42U A57G G67A, U2A U19A G44A is lower in yeast fitness: 0.566 for the first, 0.544 for the second.

First: G18C G50A C62A
Second: U8A C22G
The yeast fitness of the first is lower: at most 0.5 for the first, 0.7 for the second.

Compared with U16C C62U, U32G U54A G67C is lower in yeast fitness: 1 for the first, at most 0.5 for the second.

Compared with A40G G44C, G12C A15G A45G G50C A69C is lower in yeast fitness: 0.676 for the first, at most 0.5 for the second.

Going from A40U A65G to C27U C30G, the yeast fitness falls from 1.01 to 0.624.

First: G50A U59A
Second: C5G G12C U19A C31A
The yeast fitness of the first is higher: 0.831 for the first, at most 0.5 for the second.

U13A A14U C22G A37G G41A and G10C A36U G41A C66U A70C cannot be ordered by yeast fitness: at most 0.5 for the first, at most 0.5 for the second.

First: G9C A14U G48C U64G
Second: C11U A20G C22A G23C U28G A43G A57G A70U
The yeast fitness of the first is lower: at most 0.5 for the first, 0.587 for the second.

First: C4A C22A C55U
Second: A14U A37G G44C A45C G50A C55G
The yeast fitness of the first is lower: at most 0.5 for the first, 0.594 for the second.

Going from C22A C31G U35C to G6C G17A A36U C46A C66A, the yeast fitness rises from at most 0.5 to 0.512.

In the case of C11G C31U C33U, the yeast fitness is reported as 0.509.

Reference: the RNAGym collection of RNA variant scans (doi:10.1126/science.aae0568)
